Source: ChEMBL document CHEMBL4814053, “Inhibitors of heat shock protein 70 (Hsp70) with enhanced metabolic stability reduce tau levels” (Bioorg Med Chem Lett, 2021)
Calls of active or inactive are those of the source. The rule behind the calls is not given here.

Experiments:
HeLa C3 = assay: Inhibition of HSP70 in human HeLa C3 cells assessed as degradation of tau at >10 uM incubated for 24 hrs by Western blot analysis; assay type: cell-based; conditions: dose microM >10, time 24.0 hrs
Method in brief: (§1)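 Cells treated for 24 h at the indicated concentrations, then lysed; total tau, Hsp72 and Hsp90 levels analyzed by Western blot. HeLaC3 cells over-express 0N4R tau. SH-SY5Y cells express tau at physiological levels.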

[1] = Metabolic stability in mouse liver microsomes assessed as half life; assay type: ADME, Microsome; conditions: for half-life: liver microsomes
Method in brief: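 Half-life in mouse liver microsome assays was calculated from the amount of compound remaining over time, with dextromethorphan as positive control.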

[2] = Induction of heat shock response in human HeLa C3 cells assessed as effect on HSP90 expression at 3 to 30 uM incubated for 24 hrs by Western blot analysis; assay type: cell-based; conditions: hela c3, 24 h, dose 3-30 µM; method in brief: as §1
[3] = Induction of heat shock response in human HeLa C3 cells assessed as effect on HSP72 expression at 3 to 30 uM incubated for 24 hrs by Western blot analysis; assay type: cell-based; conditions: hela c3, 24 h, dose 3-30 µM; method in brief: as §1
SH-SY5Y [4] = assay: Induction of heat shock response in human SH-SY5Y cells assessed as effect on HSP72 expression at 3 to 30 uM incubated for 24 hrs by Western blot analysis; assay type: cell-based; conditions: dose 3-30 µM; method in brief: as §1
SH-SY5Y [5] = assay: Inhibition of HSP70 in human SH-SY5Y cells assessed as degradation of tau at 3 to 30 uM incubated for 24 hrs by Western blot analysis relative to control; assay type: cell-based; conditions: dose 3-30 µM; method in brief: as §1
SH-SY5Y [6] = assay: Induction of heat shock response in human SH-SY5Y cells assessed as effect on HSP90 expression at 3 to 30 uM incubated for 24 hrs by Western blot analysis; assay type: cell-based; conditions: dose 3-30 µM; method in brief: as §1
[7] = Metabolic stability in mouse liver microsomes assessed as parent compound remaining after 30 mins; assay type: ADME, Microsome; conditions: for remaining at 0.5 h: liver microsomes, read-out: Stabilty; for Stabilty: microsomes, 0.5 h
Method in brief: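 Compound incubated with mouse liver microsomes for 30 minutes at 37 °C, with dextromethorphan as positive control. Read-out is the percentage of unmodified compound remaining at 30 min.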

SMILES	remaining at 0.5 h [7]	also measured
CCn1c(=O)/c(=C2\Sc3ccc(Cl)cc3N2C)s/c1=C\c1ccncc1	52%	inhibition (HeLa C3): Active; t1/2 ([1]; microsomes): 36 min; Activity [2]: Non-Toxic; Activity [3]: Non-Toxic; Activity (SH-SY5Y [4]): Non-Toxic; inhibition (SH-SY5Y [5]): 80%; Activity (SH-SY5Y [6]): Non-Toxic
CCn1c(=O)/c(=C2\Sc3cc(Cl)ccc3N2C)s/c1=C\c1ccncc1	39%	half-life [1]: 22 min
CCn1c(=O)/c(=C2\Sc3c(Cl)cccc3N2C)s/c1=C\c1ccccn1	17%	–
CCn1c(=O)/c(=C2\Sc3cc(F)ccc3N2C)s/c1=C\c1ccccn1	5%	–
CCn1c(=O)/c(=C2\Sc3cccc(F)c3N2C)s/c1=C\c1ccncc1	33%	–
CCn1c(=O)/c(=C2\Sc3cccc(F)c3N2C)s/c1=C\c1ccccn1	12%	–
CCn1c(=O)/c(=C2\Sc3cc(F)ccc3N2C)s/c1=C\c1ccncc1	13%	–
CCn1c(=O)/c(=C2\Sc3cc(Cl)ccc3N2C)s/c1=C\c1ccccn1	13%	–
CCn1c(=O)/c(=C2\Sc3ccc(F)cc3N2C)s/c1=C\c1ccncc1	23%	–
CCn1c(=O)/c(=C2\Sc3cccc(Cl)c3N2C)s/c1=C\c1ccccn1	38%	half-life [1]: 23 min
CCn1c(=O)/c(=C2\Sc3cccc(Cl)c3N2C)s/c1=C\c1ccncc1	–	Stabilty [7]: Nd(Insoluble)
CCn1c(=O)/c(=C2\Sc3ccccc3N2C)s/c1=C\c1ccccn1	–	half-life [1]: < 3 min; Stabilty ([7]; BLD = below limit of detection): Bld
CCn1c(=O)/c(=C2\Sc3ccccc3N2C)s/c1=C\c1ccncc1	6%	–
CCn1c(=O)/c(=C2\Sc3c(Cl)cccc3N2C)s/c1=C\c1ccncc1	–	Stabilty [7]: Nd(Insoluble)
CCn1c(=O)/c(=C2\Sc3ccc(F)cc3N2C)s/c1=C\c1ccccn1	19%	–
CCn1c(=O)/c(=C2\Sc3c(F)cccc3N2C)s/c1=C\c1ccncc1	30%	–
COc1ccc2c(c1)[C@]13CCCC[C@@H]1[C@H](C2)N(C)CC3 [DEXTROMETHORPHAN]	–	half-life [1]: 25 min
CCn1c(=O)/c(=C2\Sc3ccc(Cl)cc3N2C)s/c1=C\c1ccccn1	37%	half-life [1]: 17 min
CCn1c(=O)/c(=C2\Sc3c(F)cccc3N2C)s/c1=C\c1ccccn1	12%	–
